Bioassay records from PubChem BioAssay.
Sampled rows, rich in hits. Any-hit rate of the full collection: about 4.1%.
SMARCA2 act: activators of SMARCA2 function; actives 1% (n = 370,000); activation, % at 9.1 µM; MG213 cells, MMTV-luciferase reporter, dexamethasone, overnight; in the data active means activation above about 7.8%;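 further: 0% = vehicle wells and 100% = reference activator wells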
H9c2 TAG inh: inhibitors of triacylglycerol accumulation; H9c2 cells, Nile Red lipid (TAG) fluorescence; cells loaded with 200 µM oleic acid; actives 0.66% (n = 230,000); inhibition, % at 12.5 µM;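 active means pattern-corrected inhibition of lipid staining of at least 50% with the nuclear-stain viability signal not falling by more than 50%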;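 further: 0% = DMSO wells and 100% = triacsin C control wells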
Tb MetRS inh: Trypanosoma brucei MetRS inhibition | AID 624268 | inhibition, % at 11.9 µM | purified T. brucei MetRS, ATP depletion, Kinase-Glo luminescence | actives 0.4% (n = 360,000);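 active means inhibition above a per-plate cutoff of the control wells' mean inhibition plus 3 SD, cut at about 5.5% in these data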;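 further: 0% = DMSO wells median and 100% = median of wells with control inhibitor compound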
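Test system – parasite MetRS enzyme · Reagent – substrates ATP, L-methionine and bulk Escherichia coli tRNA · Doses – 11.9 µM compound single dose, 0.9% DMSO · Times – 15 min enzyme-compound preincubation, 2 h reaction, 10 min detection, 25 °C · Signal – Kinase-Glo luminescence, ATP depletion format · Controls – DMSO-only wells as low control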
AHR act: human AHR activation; AHR-responsive luciferase reporter cells, luminescence; actives 2.5% (n = 320,000); P35869; activation, % at 5 µM; in the data active means activation above about 47%;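 further: 0% = vehicle wells and 100% = reference agonist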
Efflux pump mplx: inhibitors of Candida antifungal efflux pumps expressed in yeast; S. cerevisiae Candida pump triplex, Nile Red efflux; inhibition, % at 10 µM; actives 0.44% (n = 330,000);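 active means plate passing quality check with inhibition over a set limit, or well fluorescence over plate mean plus 4 SD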;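 further: Nile Red retained in pooled yeast measured as flow cytometry median fluorescence; 0% = buffer negative control and 100% = Enniatin B positive control; higher means more Nile Red kept so more efflux inhibition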
AHR act confirm: confirmation of human aryl hydrocarbon receptor activators | human cells, AHR-responsive luciferase reporter, luminescence | shares compounds with AHR act | AID 2845 | activation, % at 9 µM | actives 87% (n = 2,300); in the data active means activation above about 49%;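 further: HepG2 hepatoma cells carrying a DRE-driven firefly luciferase reporter; 0% = vehicle wells and 100% = reference agonist wells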
PXR act counter: counter-screen for AHR activators: human PXR activators; shares compounds with AHR act; cell-based PXR reporter, luciferase luminescence; activation, % at 11.6 µM; actives 88% (n = 2,300); in the data active means activation above about 11%;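 further: human hepatoma DPX-2 cells expressing full-length human PXR; 0% = DMSO and 100% = reference agonist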
Target sequence (O75469 whole entry, looked up): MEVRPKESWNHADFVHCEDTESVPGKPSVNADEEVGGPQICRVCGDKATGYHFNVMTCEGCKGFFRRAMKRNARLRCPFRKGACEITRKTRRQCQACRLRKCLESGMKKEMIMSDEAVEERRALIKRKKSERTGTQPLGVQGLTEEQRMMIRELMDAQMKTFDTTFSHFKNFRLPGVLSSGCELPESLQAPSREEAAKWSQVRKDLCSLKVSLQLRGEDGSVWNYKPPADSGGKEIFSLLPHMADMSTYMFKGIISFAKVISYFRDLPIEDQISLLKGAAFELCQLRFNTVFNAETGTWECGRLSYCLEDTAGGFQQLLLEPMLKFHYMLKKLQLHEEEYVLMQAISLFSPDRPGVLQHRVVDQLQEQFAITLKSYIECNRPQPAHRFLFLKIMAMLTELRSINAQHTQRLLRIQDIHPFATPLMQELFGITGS
* = called active by the depositor; · = no result shown.

SMILES | SMARCA2 act | H9c2 TAG inh | Tb MetRS inh | AHR act | Efflux pump mplx | AHR act confirm | PXR act counter
NC(=O)c1c(NC(=O)Cn2nc(C(=O)O)c3ccccc3c2=O)sc2c1CCC2 | 0 | -3 | 0 | 3 | 0 | · | ·
COc1ccc(-c2cc(C(F)(F)F)nc(N)n2)cc1 | 0 | 7 | 1 | 1 | 0 | · | ·
Cc1[nH]n(C(N)=S)c(=O)c1N=Nc1cccc(Cl)c1 | 2 | · | 0 | 114* | 0 | 115* | 13*
O=C(/C=C/c1ccccc1[N+](=O)[O-])Nc1cccnc1 | 2 | 12 | -1 | 145* | 0 | 83* | 33*
Cc1ccc(-c2ccc(/C=N/NC(N)=S)o2)cc1 | 6 | 15 | -1 | 100* | 0 | 90* | 13*
COc1cc(NC(=O)c2ccc(F)cc2)c(OC)cc1Cl | 1 | -18 | 0 | 86* | 0 | 103* | 20*
O=C1C(Cl)=C(Nc2ccc(O)cc2)C(=O)c2ccccc21 | -12 | 5 | -1 | 132* | 0 | 112* | ·
O=C(N/N=C/c1c[nH]c2ccccc12)c1cc(Cl)ccc1O | 1 | · | 0 | 148* | 0 | 113* | 5
CCOC(=O)C(CNc1ccc(O)cc1)NC(=O)c1ccccc1 (stereo unspecified) | -5 | · | · | · | · | · | ·
C[C@@H]1[C@@H](O)C[C@@]2(C[C@H](O)c3ccccc3O2)O[C@H]1c1ccccc1 | -2 | · | · | · | · | · | ·
Cc1ccc(-c2csc(NC(=O)C3CSC4(C)CCC(=O)N34)n2)cc1 (stereo unspecified) | 1 | -1 | 0 | 5 | 0 | · | ·
Cc1nc(NC(=O)CC(C)C)sc1-c1csc(Nc2ccc(Cl)cc2)n1 | 0 | 10 | 0 | 92* | 0 | 96* | 20*
CC(=O)c1c(C)[nH]c(C(=O)Nc2cc(S(=O)(=O)N3CCCCC3)ccc2C)c1C | 0 | -3 | 0 | 4 | 0 | · | ·
COc1ccc(C(CCOC(=O)Oc2ccccc2)c2cc(OC)c(OC)c(OC)c2)cc1 (stereo unspecified) | -3 | · | · | · | · | · | ·
C/C(=N\NC(=O)C(=O)Nc1cc(Cl)ccc1Cl)c1ccncc1 | -3 | · | -1 | 89* | 0 | 1 | 10
COc1ccc(-c2oc3ccc(N4CCOCC4)cc3c2C#Cc2ccc(N)cc2)cc1 | 0 | 45 | 0 | 95* | 0 | 52* | ·
CC1CC1c1ccc(/C=C(\C#N)C(=O)Nc2ccc(Cl)cc2)o1 (stereo unspecified) | -2 | · | 1 | 90* | 0 | 44 | 45*
CC(=O)N1CCN(C(=O)C2CCCN(C(=O)c3ccc4c(c3)NC(=O)CS4)C2)CC1 (stereo unspecified) | -4 | · | · | · | · | · | ·
Cc1ccc(C2NC(=O)c3ccccc3N2)s1 (stereo unspecified) | 5 | -4 | -1 | 100* | 0 | 91* | 19*
c1ccc(N/N=C(\Cc2ncc[nH]2)c2ccccc2)cc1 | -5 | 0 | 0 | 14 | 0 | · | ·
Cc1ccc(C)c(Nc2nc(N)c3ccccc3n2)c1 | 4 | -10 | 0 | 10 | 0 | · | ·
COc1ccc(S[C@]2(C(=O)N(C)C)CC(=O)N[C@@H]2c2ccc(OC)cc2)cc1 | -2 | · | · | · | · | · | ·
COC(=O)[C@]12C[C@H](CC(=O)NCc3cccc4ccccc34)C(=O)N(Cc3cccc4ccccc34)C1=C[C@H](C1CCCC1)O[C@@H]2C | -3 | · | · | · | · | · | ·
Cc1nc2cnccc2n1C | -5 | -10 | 0 | 3 | 0 | · | ·
CCOc1cc2nc(-c3ccc(OC)c(OC)c3)nc(N3CC(C)OC(C)C3)c2cc1OC (stereo unspecified) | · | · | · | 83* | 0 | 96* | 16*
SMILES | SMARCA2 act | H9c2 TAG inh | Tb MetRS inh | AHR act | Efflux pump mplx | AHR act confirm | PXR act counter
CCc1ccc2[nH]c(=O)c(CN(CCN(C)C)C(=O)Nc3ccccc3OC)cc2c1 | 0 | 15 | -1 | 5 | 0 | · | ·
COc1ccccc1C(=O)Cc1ccccc1 | 1 | -6 | 0 | · | · | · | ·
C/C(=N/Nc1ccc(F)cc1)c1ccc(Cl)s1 | -1 | · | 0 | 84* | 0 | 68* | ·
N#C/C(=C(/O)c1ccc(Br)s1)c1nc2ccccc2[nH]1 | 1 | -10 | 0 | 11 | 0 | · | ·
COc1ccc(N2CCN(c3cc(C)c4ccc(C)cc4n3)CC2)cc1 | -1 | -9 | -1 | 100* | 0 | 110* | 18*
CN(Cc1ccc2c(c1)CCCN2C)C(=O)[C@@H](Cc1ccccc1)NC(=O)[C@H]1O[C@@H](n2ccc(=O)[nH]c2=O)[C@H](O)[C@@H]1O | -1 | · | · | · | · | · | ·
O=C(Nc1ccccc1C(=O)N/N=C/c1ccc(O)cc1)c1ccccc1 | 1 | 9 | -2 | 103* | 0 | 88* | 28*
